Where a SMILES comes first, the peptide text is derived from it. Bridges are numbered along the chain shown (N, C = ends).
Each compound was assayed on Human immunodeficiency virus 1 (assay: Antiviral activity against HIV1 RF infected in human CEM-SS cells assessed as inhibition of virus induced cytopathic effect by XTT assay). Details: Human immunodeficiency virus 1, RF.
Format: functional, organism-based
Summary of the method: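 HIV-1RF infection of CEM-SS, a human T-lymphoblastoid cell line, in vitro; inhibition of virus-induced cytopathic effects read out and reported as EC50 in µM.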
Work on `CC[C@H](C)[C@@H]1NC(=O)[C@@H]2CSSC[C@@H]3NC(=O)[C@H](C(C)C)NC(=O)[C@H](CCCCN)NC(=O)[C@H](CC(N)=O)NC(=O)[C@H](CCCCN)NC(=O)[C@@H]4CSSC[C@H](NC(=O)[C@H](CO)NC(=O)[C@H](CCC(=O)O)NC(=O)CNC(=O)[C@H](CSSC[C@H](NC(=O)CNC(=O)[C@H](CC(C)C)NC(=O)[C@H](C)NC(=O)[C@H](C)NC(=O)[C@H](CO)NC1=O)C(=O)N[C@@H](CO)C(=O)N4)NC(=O)[C@@H]1CCCN1C(=O)[C@H]([C@@H](C)CC)NC(=O)CNC(=O)[C@H](CC(N)=O)NC(=O)[C@H](CCCNC(=N)N)NC(=O)[C@H](Cc1ccc(O)cc1)NC3=O)C(=O)N[C@@H](C(C)C)C(=O)N[C@@H](Cc1c[nH]c3ccccc13)C(=O)N[C@@H]([C@@H](C)CC)C(=O)N1CCC[C@H]1C(=O)N2` [CIRCULIN A] (cyclo(AALGCSCKNKVCYRNGIPCGESCVWIPCIS); disulfide 5-19, 7-23, 12-28) yielded an EC50 of 50 nM. `CC[C@H](C)[C@@H]1NC(=O)[C@@H]2CSSC[C@@H]3NC(=O)[C@H](C(C)C)NC(=O)[C@H](CCCCN)NC(=O)[C@H](CC(N)=O)NC(=O)[C@H](CCCCN)NC(=O)[C@@H]4CSSC[C@H](NC(=O)[C@H](CO)NC(=O)[C@H](CCC(=O)O)NC(=O)CNC(=O)[C@H](CSSC[C@H](NC(=O)CNC(=O)[C@H](CC(C)C)NC(=O)[C@H](CC(C)C)NC(=O)[C@H]([C@@H](C)O)NC(=O)[C@H](CO)NC1=O)C(=O)N[C@@H](CO)C(=O)N4)NC(=O)[C@@H]1CCCN1C(=O)[C@H]([C@@H](C)CC)NC(=O)[C@H](C(C)C)NC(=O)CNC(=O)[C@H](CC(N)=O)NC(=O)[C@H](CCCNC(=N)N)NC(=O)[C@H](Cc1ccc(O)cc1)NC3=O)C(=O)N[C@@H](C(C)C)C(=O)N[C@@H](Cc1ccccc1)C(=O)N[C@@H]([C@@H](C)CC)C(=O)N1CCC[C@H]1C(=O)N2` [CIRCULIN B] (cyclo(CGESCVFIPCISTLLGCSCKNKVCYRNGVIP); disulfide 1-17, 5-19, 10-24) was tested, and the EC50 was 50 nM. `CC[C@H](C)[C@@H]1NC(=O)[C@@H]2CSSC[C@@H]3NC(=O)[C@H](C(C)C)NC(=O)[C@H](CCCCN)NC(=O)[C@H](CO)NC(=O)[C@H](CCCCN)NC(=O)[C@@H]4CSSC[C@H](NC(=O)[C@H](CO)NC(=O)[C@H](CCC(=O)O)NC(=O)CNC(=O)[C@H](CSSC[C@H](NC(=O)CNC(=O)[C@H](C)NC(=O)[C@H](C(C)C)NC(=O)[C@H](CO)NC(=O)[C@H]([C@@H](C)O)NC1=O)C(=O)N[C@@H](CO)C(=O)N4)NC(=O)[C@@H]1CCCN1C(=O)[C@H]([C@@H](C)CC)NC(=O)CNC(=O)[C@H](CC(N)=O)NC(=O)[C@H](CCCNC(=N)N)NC(=O)[C@H](Cc1ccc(O)cc1)NC3=O)C(=O)N[C@@H](C(C)C)C(=O)N[C@@H](Cc1ccccc1)C(=O)N[C@@H]([C@@H](C)CC)C(=O)N1CCC[C@H]1C(=O)N2` [CIRCULIN C] (cyclo(AGCSCKSKVCYRNGIPCGESCVFIPCITSV); disulfide 3-17, 5-21, 10-26) showed an EC50 of 50 nM. `CC[C@H](C)[C@@H]1NC(=O)[C@H](CO)NC(=O)[C@H]([C@@H](C)O)NC(=O)[C@H](Cc2ccc(O)cc2)NC(=O)[C@@H]2CSSC[C@@H]3NC(=O)[C@H](C(C)C)NC(=O)[C@H](CCCCN)NC(=O)[C@H](CC(N)=O)NC(=O)[C@H](CCC(=O)O)NC(=O)[C@@H]4CSSC[C@H](NC(=O)[C@H](CO)NC(=O)[C@H](CCC(=O)O)NC(=O)CNC(=O)[C@H](CSSC[C@H](NC(=O)[C@H](CC(N)=O)NC(=O)[C@H](Cc5ccccc5)NC1=O)C(=O)N[C@@H](CCCCN)C(=O)N4)NC(=O)[C@@H]1CCCN1C(=O)[C@H]([C@@H](C)CC)NC(=O)[C@H](CCCCN)NC(=O)[C@H](CC(=O)O)NC(=O)[C@H](Cc1cnc[nH]1)NC(=O)[C@H](Cc1ccc(O)cc1)NC3=O)C(=O)N[C@@H](C(C)C)C(=O)N[C@@H](Cc1c[nH]c3ccccc13)C(=O)N[C@@H]([C@@H](C)CC)C(=O)N1CCC[C@H]1C(=O)N2` [CIRCULIN D] (cyclo(CENKVCYHDKIPCGESCVWIPCYTSIFNCK); disulfide 1-17, 6-22, 13-29) was tested, and the EC50 was 50 nM. `CC[C@H](C)[C@@H]1NC(=O)[C@H](CCCCN)NC(=O)[C@H](CC(=O)O)NC(=O)[C@H](Cc2cnc[nH]2)NC(=O)[C@H](Cc2ccc(O)cc2)NC(=O)[C@@H]2CSSC[C@@H]3NC(=O)[C@@H]4CCCN4C(=O)[C@H]([C@@H](C)CC)NC(=O)[C@H](Cc4c[nH]c5ccccc45)NC(=O)[C@H](C(C)C)NC(=O)[C@@H]4CSSC[C@H](NC(=O)[C@H](CCCCN)NC(=O)[C@H](CSSC[C@H](NC(=O)[C@@H]5CCCN5C1=O)C(=O)NCC(=O)N[C@@H](CCC(=O)O)C(=O)N[C@@H](CO)C(=O)N4)NC(=O)[C@H](CC(N)=O)NC(=O)[C@H](Cc1ccccc1)NC(=O)[C@H](C(C)C)NC(=O)[C@H](CO)NC(=O)[C@H]([C@@H](C)O)NC(=O)[C@H](CC(C)C)NC3=O)C(=O)N[C@@H](CCC(=O)O)C(=O)N[C@@H](CC(N)=O)C(=O)N[C@@H](CCCCN)C(=O)N[C@@H](C(C)C)C(=O)N2` [CIRCULIN E] (cyclo(CENKVCYHDKIPCGESCVWIPCLTSVFNCK); disulfide 1-17, 6-22, 13-29) was tested, and the EC50 was 50 nM. For `CC[C@H](C)[C@@H]1NC(=O)[C@H](C)NC(=O)[C@H](C)NC(=O)[C@H](CO)NC(=O)[C@H]([C@@H](C)CC)NC(=O)[C@@H]2CSSC[C@@H]3NC(=O)[C@H](C(C)C)NC(=O)[C@H](CCCCN)NC(=O)[C@H](CC(N)=O)NC(=O)[C@H](CCCCN)NC(=O)[C@@H]4CSSC[C@H](NC(=O)[C@H](CO)NC(=O)[C@H](CCC(=O)O)NC(=O)CNC(=O)[C@H](CSSC[C@H](NC(=O)CNC1=O)C(=O)N[C@@H](CO)C(=O)N4)NC(=O)[C@@H]1CCCN1C(=O)[C@H]([C@@H](C)CC)NC(=O)[C@H](C)NC(=O)[C@H](CCCNC(=N)N)NC(=O)[C@H](Cc1ccc(O)cc1)NC3=O)C(=O)N[C@@H](C(C)C)C(=O)N[C@@H](Cc1c[nH]c3ccccc13)C(=O)N[C@@H]([C@@H](C)CC)C(=O)N1CCC[C@H]1C(=O)N2` [CIRCULIN F] (cyclo(AAIGCSCKNKVCYRAIPCGESCVWIPCIS); disulfide 5-18, 7-22, 12-27), the EC50 was 50 nM. Work on `CC[C@H](C)[C@@H]1NC(=O)[C@H](C)NC(=O)[C@H](C)NC(=O)[C@H](CO)NC(=O)[C@H]([C@@H](C)CC)NC(=O)[C@@H]2CSSC[C@@H]3NC(=O)[C@H](C(C)C)NC(=O)[C@H](CCCCN)NC(=O)[C@H](CC(N)=O)NC(=O)[C@H](CCCCN)NC(=O)[C@@H]4CSSC[C@H](NC(=O)[C@H](CO)NC(=O)[C@H](CCC(=O)O)NC(=O)CNC(=O)[C@H](CSSC[C@H](NC(=O)CNC1=O)C(=O)N[C@@H](CO)C(=O)N4)NC(=O)[C@@H]1CCCN1C(=O)[C@H]([C@@H](C)CC)NC(=O)[C@H](C(C)C)NC(=O)CNC(=O)[C@H](CC(N)=O)NC(=O)[C@H](CCCNC(=N)N)NC(=O)[C@H](Cc1ccc(O)cc1)NC3=O)C(=O)N[C@@H](C(C)C)C(=O)N[C@@H](Cc1ccccc1)C(=O)N[C@@H]([C@@H](C)CC)C(=O)N1CCC[C@H]1C(=O)N2` [CYCLOVIOLIN A] (cyclo(AAIGCSCKNKVCYRNGVIPCGESCVFIPCIS); disulfide 5-20, 7-24, 12-29) yielded an EC50 of 50 nM. Work on `CC(C)C[C@@H]1NC(=O)[C@H](C(C)C)NC(=O)[C@H](Cc2ccc(O)cc2)NC(=O)[C@@H]2CSSC[C@@H]3NC(=O)[C@H]([C@@H](C)O)NC(=O)[C@@H]4CSSC[C@H](NC(=O)[C@H](C)NC(=O)[C@H]([C@@H](C)O)NC(=O)CNC(=O)[C@H](CC(N)=O)NC(=O)[C@H](CCCCN)NC(=O)[C@H](Cc5ccccc5)NC(=O)[C@H](CSSC[C@H](NC(=O)[C@@H]5CCCN5C1=O)C(=O)N[C@@H](Cc1ccccc1)C(=O)N[C@@H]([C@@H](C)O)C(=O)N[C@@H](C(C)C)C(=O)NCC(=O)N4)NC(=O)[C@H](CCC(N)=O)NC(=O)[C@H](CO)NC(=O)[C@H](CO)NC(=O)[C@H]([C@@H](C)O)NC3=O)C(=O)NCC(=O)N[C@@H](CCC(=O)O)C(=O)N[C@@H](CO)C(=O)N2` [CYCLOVIOLIN B] (cyclo(ACGESCYVLPCFTVGCTCTSSQCFKNGT); disulfide 2-16, 6-18, 11-23) yielded an EC50 of 50 nM. In the case of `CC[C@H](C)[C@@H]1NC(=O)CNC(=O)[C@H](CC(N)=O)NC(=O)[C@H](CCCNC(=N)N)NC(=O)[C@H](Cc2ccc(O)cc2)NC(=O)[C@@H]2CSSC[C@@H]3NC(=O)[C@@H]4CCCN4C(=O)[C@H]([C@@H](C)CC)NC(=O)[C@H](Cc4ccccc4)NC(=O)[C@H](C(C)C)NC(=O)[C@@H]4CSSC[C@H](NC(=O)[C@H](CO)NC(=O)[C@H](CSSC[C@H](NC(=O)[C@@H]5CCCN5C1=O)C(=O)NCC(=O)N[C@@H](CCC(=O)O)C(=O)N[C@@H](CO)C(=O)N4)NC(=O)CNC(=O)[C@H](C)NC(=O)[C@H](C(C)C)NC(=O)[C@H]([C@@H](C)O)NC(=O)[C@H]([C@@H](C)O)NC(=O)[C@H](CC(C)C)NC3=O)C(=O)N[C@@H](CCCCN)C(=O)N[C@@H](CC(N)=O)C(=O)N[C@@H](CCCCN)C(=O)N[C@@H](C(C)C)C(=O)N2` [CYCLOVIOLIN C] (cyclo(AGCSCKNKVCYRNGIPCGESCVFIPCLTTV); disulfide 3-17, 5-21, 10-26), the EC50 is reported as 50 nM. `CC[C@H](C)[C@@H]1NC(=O)[C@H](C)NC(=O)[C@H](C)NC(=O)[C@H](CO)NC(=O)[C@H]([C@@H](C)CC)NC(=O)[C@@H]2CSSC[C@@H]3NC(=O)[C@H](C(C)C)NC(=O)[C@H](CCCCN)NC(=O)[C@H](CC(N)=O)NC(=O)[C@H](CCCCN)NC(=O)[C@@H]4CSSC[C@H](NC(=O)[C@H](CO)NC(=O)[C@H](CCC(=O)O)NC(=O)CNC(=O)[C@H](CSSC[C@H](NC(=O)CNC1=O)C(=O)N[C@@H](CO)C(=O)N4)NC(=O)[C@@H]1CCCN1C(=O)[C@H](Cc1ccccc1)NC(=O)CNC(=O)[C@H](CC(N)=O)NC(=O)[C@H](CCCNC(=N)N)NC(=O)[C@H](Cc1ccc(O)cc1)NC3=O)C(=O)N[C@@H](C(C)C)C(=O)N[C@@H](Cc1ccccc1)C(=O)N[C@@H]([C@@H](C)CC)C(=O)N1CCC[C@H]1C(=O)N2` [CYCLOVIOLIN D] (cyclo(AAIGCSCKNKVCYRNGFPCGESCVFIPCIS); disulfide 5-19, 7-23, 12-28) showed an EC50 of 50 nM.

— ChEMBL document CHEMBL1137803, “A novel anti-HIV macrocyclic peptide from Palicourea condensata” (J Nat Prod, 2001)
